Data taken from ChEMBL document CHEMBL4138103, “Discovery of efficient stimulators for adult hippocampal neurogenesis based on scaffolds in dragon's blood” (Eur J Med Chem, 2017).
Active and inactive are the calls of the source. No cut-off for these calls is given here.

Assays:
[1] = Cytotoxicity against human SH-SY5Y cells assessed as cell survival at 100 uM after 24 hrs by MTT assay relative to control; type: cell-based; conditions: read-out: Survival
Outline: (§1)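 SH-SY5Y human neuroblastoma cells seeded at 5 × 10⁴ cells/mL, incubated 24 h at 37 °C, then exposed to compounds at final concentrations of […] for 24 h. MTT added for a further 4 h at 37 °C. Absorbance read at 570 nm and reported as percent viability. Five parallel samples per condition.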

[2] = Cytotoxicity against human SH-SY5Y cells assessed as cell survival at 500 uM after 24 hrs by MTT assay relative to control; type: cell-based; conditions: read-out: Survival; outline: as §1
Rattus norvegicus = test: In vivo neurogenic activity in Sprague-Dawley rat neural progenitor cells at 4 mg/kg, ip qd pretreated for 28 days followed by BrdU addition at 2 hrs interval for twice on day 29 measured after 24 hrs by BrdU incorporation assay relative to control; type: functional
Outline: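 Male SD rats aged 10 weeks, acclimatized 7 days (11 weeks old at start), dosed ip once daily for 28 days with compound in soybean oil containing 10% ethanol; vehicle group received 10% ethanol in oil. On day 29, BrdU in saline given twice at 100 mg/kg, 2 h apart. Rats sacrificed 24 h after the last BrdU. BrdU+ cells in SGZ-GCL counted by DAB immunostaining of 30 µm cryosections; n = 8; mean ± SEM.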

[3] = Cytotoxicity against human SH-SY5Y cells assessed as cell survival at 1000 uM after 24 hrs by MTT assay relative to control; type: cell-based; conditions: read-out: Survival; outline: as §1

Compound | viability at 24 h, 100 µM [1] [%] | viability at 24 h, 500 µM [2] [%] | Activity (Rattus norvegicus) | viability at 24 h, 1000 µM [3] [%]
N#Cc1ccc(/C=C/c2ccc3c(c2)OCO3)cc1 | 110 | 43.7 | Active | 36.1
Cc1ccc(C#Cc2ccc3c(c2)OCO3)cc1 | 51.9 | 24.8 | – | 23.7
CC(=O)Nc1ccc(/C=C/c2ccc3c(c2)OCO3)cc1F | 86.7 | 82 | Active | 75.1
COc1ccc(/C=C/c2cccc(C#N)c2)cc1 | 66.3 | 67 | – | 48.3
C(=C\c1ccc2c(c1)OCO2)/c1ccc(OCc2ccccc2)cc1 | 67.3 | 72.7 | – | 80.6
Oc1ccc(/C=C/c2cc(C(F)(F)F)cc(C(F)(F)F)c2)cc1 | -4.81 | -0.07 | – | -3.86
COc1ccc2c(c1)OC(c1ccc3c(c1)OCO3)CC2=O (stereo not drawn) | 73.2 | 44.8 | – | 27.3
COc1ccc(C#Cc2cc(C)cc(C)c2)cc1 | 54.2 | 24.3 | – | 22.1
COc1ccccc1/C=C/c1ccc2c(c1)OCO2 | 36.1 | 33.6 | – | 23.6
COc1cccc(/C=C/c2ccc3c(c2)OCO3)c1 | 72.5 | 52.7 | – | 32
COc1cc(/C=C/c2ccc3c(c2)OCO3)cc(OC)c1 | 74 | 60.9 | – | 45.7
COc1ccc(/C=C/c2ccc(Cl)cc2)cc1OC | 57.3 | 51.6 | – | 56.4
CCCC(=O)Nc1ccc(/C=C/c2ccc3c(c2)OCO3)cc1 | 58.8 | 40.7 | Active | 33.3
COc1ccc(/C=C/c2ccc3c(c2)OCO3)cc1 | 76.1 | 69.6 | Active | 62.8
Cc1ccc(C#Cc2ccc(OCc3ccccc3)cc2)cc1 | 94.2 | 72.5 | – | 68
C(=C\c1ccc2c(c1)OCO2)/c1ccncc1 | 8.43 | 4.26 | – | 3.56
Oc1ccc(/C=C/c2cccc(OC(F)(F)F)c2)cc1 | 77.1 | 55.4 | – | 5.06
Oc1ccc(/C=C/c2ccc(Cl)cc2)cc1O | 107 | 69.2 | – | 38.5
COc1ccc(/C=C/c2ccc(N)c(F)c2)cc1 | 80 | 65.1 | – | 47.8
CC(=O)c1ccc(/C=C/c2ccc3c(c2)OCO3)cc1 | 70.3 | 63.5 | – | 53.9
Nc1ccc(/C=C/c2cccc(OC(F)(F)F)c2)cc1 | 51.8 | 31.9 | – | 26.9
COc1ccc(C(=O)/C=C/c2ccc(O)c(OC)c2)cc1 | 13.3 | 39.8 | – | 165
COc1cc(/C=C/C(=O)c2ccc(O)cc2)cc(OC)c1 | 5.64 | 3.53 | – | 2.57
CN(C)c1ccc(/C=C/C(=O)c2ccc3c(c2)OCO3)cc1 | 49.8 | 40.2 | – | 23.7

Compound | viability at 24 h, 100 µM [1] [%] | viability at 24 h, 500 µM [2] [%] | Activity (Rattus norvegicus) | viability at 24 h, 1000 µM [3] [%]
CC(=O)Nc1ccc(/C=C/C(=O)c2ccc3c(c2)OCO3)cc1 | 6.71 | 2.78 | – | 4.69
C(#Cc1ccc2c(c1)OCO2)c1ccsc1 | 46.2 | 32.9 | – | 21
COc1ccc(C(=O)/C=C/c2ccc3c(c2)OCO3)c(O)c1 | 90.4 | 59.9 | – | 49.3
CC(=O)Nc1cccc(/C=C/c2ccc3c(c2)OCO3)c1 | 20.9 | 7.78 | – | 2.7
COc1ccc(C#Cc2ccc(OC)c(OC)c2)cc1 | 94.1 | 78.9 | – | 65.5
N#Cc1cccc(/C=C/c2ccc(O)cc2)c1 | 20.9 | 16.9 | – | 14.9
C(#Cc1cccs1)c1ccc2c(c1)OCO2 | 43.9 | 27.5 | – | 17.7
CCCCCc1ccc(C#Cc2ccc(OCc3ccccc3)cc2)cc1 | 62.6 | 51.3 | – | 49
COc1ccc(/C=C/c2cccc(OC(F)(F)F)c2)cc1 | 40.2 | 40.5 | – | 38.7
Oc1ccc(/C=C/c2ccc3c(c2)OCCO3)cc1 | 2.8 | 2 | – | -0.08
COc1cc(/C=C/C(=O)c2ccc3c(c2)OCO3)ccc1O | 16.3 | 25.2 | – | 26.2
COc1ccc(/C=C/c2ccc(N)cc2)cc1OC | 53.7 | 51.7 | – | 50.4
COc1cccc(/C=C/c2ccc(NC(C)=O)cc2)c1 | 44.5 | 26.1 | – | 11.9
Oc1ccc(/C=C/c2cc(F)cc(F)c2)cc1 | -13.6 | -11 | – | -7.78
CCCCCOc1ccc(C#Cc2ccc3c(c2)OCO3)cc1 | 69.8 | 22.9 | – | 15.3
COc1cc(/C=C/c2ccc(O)cc2)cc(OC)c1OC | 27.5 | 25.9 | – | 21.2
COc1ccc(C#Cc2cc(C(F)(F)F)cc(C(F)(F)F)c2)cc1 | 28.6 | 20.9 | – | 18.3
COc1ccc(/C=C/c2ccc(O)cc2)cc1OC | 56.8 | 44.1 | – | 35.3
COc1ccc(/C=C/c2ccc(NC(C)=O)c(F)c2)cc1 | 14.2 | 1.52 | – | 0.69
Nc1ccc(/C=C/c2ccc3c(c2)OCO3)cc1 | 47.6 | 39.1 | – | 32.2
CC(=O)c1ccc(/C=C/c2ccc(O)cc2)cc1 | 94.4 | 59.2 | – | 24.6
Cc1cc(C)cc(/C=C/c2ccc(O)cc2)c1 | 7.31 | 1.84 | – | 2.88
CC(=O)Oc1ccc(/C=C/c2cc(C)cc(C)c2)cc1 | 3.24 | 2.8 | – | 18.4
COc1ccc(/C=C/C(=O)c2ccc3c(c2)OCO3)cc1O | 44.7 | 22.2 | – | 17.1
